Assay outcomes as filed in PubChem BioAssay.
The list is not random: actives were taken first. Their share in the collection is about 2.3%.
PAD4 FP inh = PAD4 (human) enzyme inhibition; recombinant PAD4, RCA probe fluorescence polarization; inhibition, % at 6.36 µM; hit rate 0.41% among 330,000;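 active = percent inhibition above a cutoff equal to the mean of all tested compounds plus 3 SD, cut at about 15% in these data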;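 note: 0% = PAD4 with RCA probe and DMSO and 100% = probe without PAD4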
RBBP9 inh = blocks human serine hydrolase RBBP9; O75884; hit rate 0.2% among 220,000; recombinant RBBP9, FP-Rh probe fluorescence polarization; inhibition, % at 7.94 µM;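 active = inhibition above the campaign mean of all tested compounds plus 3 SD, cut at about 14% in these data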;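 note: plate controls were DMSO wells with RBBP9 for no effect and wells lacking RBBP9 protein for full effect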
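Controls: DMSO-treated enzyme wells and wells lacking RBBP9 | Material: RBBP9 protein | Technique: Fluorescence polarization | Replication: Single well per compound, no replicates | Buffer or medium: Tris-NaCl-Pluronic buffer, pH 8.0 | Timing: 30 min compound preincubation, 45 min probe labeling, 25 °C | Read-out basis: Percent inhibition from mP, scaled between DMSO and no-protein wells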
GSTO1 inh = counter-screen for RBBP9 inhibitors: inhibitors of human GSTO1; AID 1974; recombinant GSTO1, activity-based probe fluorescence polarization; hit rate 1.1% among 300,000; inhibition, % at 5.96 µM; P78417;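 active = inhibition above the campaign mean inhibition plus 3 SD, cut at about 35% in these data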;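 note: 0% = GSTO1-1 with DMSO and 100% = wells lacking GSTO1-1 enzyme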
PRMT1 FP inh = PRMT1 (human) inhibition, primary screen; Q99873; recombinant PRMT1, activity-based probe fluorescence polarization; inhibition, % at 2.79 µM; hit rate 1.3% among 370,000; AID 652257;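 active = inhibition above about 21% made by adding two undisclosed values, limit read from the data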
Target sequence (Q99873 whole entry, looked up): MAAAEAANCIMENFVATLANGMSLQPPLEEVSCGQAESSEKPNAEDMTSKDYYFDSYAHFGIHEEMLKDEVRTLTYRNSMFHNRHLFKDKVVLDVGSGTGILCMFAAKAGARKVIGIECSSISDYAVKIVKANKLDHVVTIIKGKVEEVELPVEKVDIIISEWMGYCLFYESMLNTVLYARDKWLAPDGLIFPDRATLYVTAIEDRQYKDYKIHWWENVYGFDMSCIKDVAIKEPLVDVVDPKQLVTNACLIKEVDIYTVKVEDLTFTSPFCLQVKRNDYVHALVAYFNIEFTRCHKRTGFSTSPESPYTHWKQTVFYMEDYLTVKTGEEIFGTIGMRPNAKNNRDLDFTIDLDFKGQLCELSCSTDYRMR
Fam108B counter = blocks mouse Fam108B hydrolase in RBBP9 counter-screen | inhibition, % at 9.51 µM | hit rate 0.33% among 300,000 | recombinant Fam108B, FP-Rh probe fluorescence polarization;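 active = inhibition above the screen mean inhibition plus 3 SD, computed separately per campaign, cut at about 18% in these data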;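 note: inhibitors lower polarization as less probe binds the enzyme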
PME-1 inh = PME-1 (human) inhibition; Q9Y570; recombinant PME-1, FP-Rh probe fluorescence polarization; inhibition, % at 5.9 µM; hit rate 0.53% among 320,000; AID 2130;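 active = inhibition above the campaign mean of all compounds plus 3 SD, cut at about 26% in these data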;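 note: competitive labeling of PME-1 active site by serine hydrolase directed probe; 0% = PME-1 with DMSO and 100% = wells lacking PME-1 enzyme; inhibitors block probe labeling so polarization falls and inhibition rises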
Fam108b confirm = Fam108b (mouse) hydrolase inhibition, confirmation assay | shares compounds with Fam108B counter | recombinant Fam108b, FP-Rh probe fluorescence polarization | inhibition, % at 9.51 µM | hit rate 44% among 930 | AID 1978;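 active = inhibition above a limit from the primary screen, the mean over all compounds plus 3 SD, cut at about 19% in these data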;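 note: 0% = median of active Fam108b wells and 100% = catalytically dead S170A mutant; inhibitors free the probe so polarization falls as inhibition rises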
Fam108b ABPP HTS = inhibits mouse Fam108b in gel-based ABPP | shares compounds with Fam108B counter | recombinant Fam108b, fluorophosphonate probe | inhibition, % at 20 µM | hit rate 44% among 260 | AID 588649; in the data active = inhibition above about 40%
* hit, by the source's call; . = not tested or not shown.

SMILES	PAD4 FP inh	RBBP9 inh	GSTO1 inh	PRMT1 FP inh	Fam108B counter	PME-1 inh	Fam108b confirm	others
Cc1ccc(S(=O)(=O)CCC(=O)OCC(=O)c2cc(C)ccc2C)cc1	-4	.	3	1	-1	3	.
COc1cc(CN(C)Cc2cc(=O)n3ccsc3n2)ccc1OC(F)F	0	-7	0	4	7	0	.
COc1c(O)c(O)c2oc(-c3ccccc3)cc(=O)c2c1OC	-11	2	20	12	0	7	.
CCN(C(=O)COc1ccccc1C(=O)NCc1ccccc1)C1CCS(=O)(=O)C1 (centres undefined)	-6	.	.	0	.	-3	.
O=C(NCc1ccco1)c1cccc(Nc2nc3ccc(Br)cc3[nH]2)c1	-2	-2	-24	-2	25*	24	11
C1=C(CCNc2ncnc3c2[nH]c2ccccc23)CCCC1	-3	-6	-1	-2	21*	45*	8
N#CC/C(N)=N/Nc1nc2ccccc2nc1Cc1ccccc1	-6	.	-20	-1	46*	33*	24*
Oc1ccc(C2Nc3cccc4cccc(c34)N2)c(O)c1	-4	-2	3	1	67*	64*	45*	Fam108b ABPP HTS=65*
Cc1ccc(S(=O)(=O)Nc2ccccc2C(=O)Nc2nc(-c3ccc(F)cc3)cs2)cc1	-4	-21	-110	1	24*	6	97*	Fam108b ABPP HTS=65*
Oc1ccc(/C=N/Nc2ccnc3cc(Cl)ccc23)c(O)c1O	2	.	26	15	30*	32*	93*
Cc1ccc2c(c1)-c1c(cnn1CC(=O)N(Cc1ccco1)C1CCCCC1)CO2	-2	-4	8	1	-3	1	.
O=C1c2ccccc2C(=O)N1c1nccs1	.	.	.	2	.	.	.
Oc1ccccc1-c1nc2c3ccccc3c3ccccc3c2[nH]1	2	11	-20	-1	44*	38*	53*	Fam108b ABPP HTS=90*
CCOC(=O)c1nn(-c2ccccc2)c(=O)c2c(N)scc12	-1	8	11	17	3	5	.
COc1ccc(C2C3=C(CC(C)(C)CC3=O)Nc3c2c(=O)[nH]c(=O)n3Cc2ccccc2)cc1 (centres undefined)	-1	-7	9	0	21*	-4	22*
CCN(CC)S(=O)(=O)c1cccc2cccnc12	-8	-11	6	0	1	2	.
CCOC(=O)c1c(NC(=O)Nc2ccccc2)sc(C)c1C	-6	-3	22	0	22*	21	6
N#Cc1ccc(S(=O)(=O)N2CCN(C(=O)c3cn(-c4ccccc4)nc3-c3cccnc3)CC2)cc1	.	.	.	-1	.	.	.
Cc1cc(NC(=O)CCC(=O)N(Cc2ccco2)C(C(=O)NC2CCCCC2)c2ccccc2)no1 (centres undefined)	-1	-6	7	3	6	-5	.
Cc1ccc(C)c(S(=O)(=O)Nc2cc(SCC(=O)O)c(O)c3ccccc23)c1	33*	-1	87*	.	29*	28*	-10
O=C(N/N=C/c1ccc([N+](=O)[O-])cc1)c1ccc(COc2ccccc2-c2ccccc2)cc1	2	-8	6	1	26*	-11	3
CCNS(=O)(=O)c1cc(Br)ccc1OC	-3	-9	1	2	0	2	.
O=C(Nc1ccc(Oc2ccc(Cl)cc2)c(Cl)c1)c1cc(I)cc(I)c1O	-2	.	-1	2	18*	8	-2
COc1cc([N+](=O)[O-])ccc1NC(=O)Nc1ccc2c(c1)OCCO2	1	2	5	5	19*	19	1
O=C(NNc1c2ccccc2nc2ccccc12)c1ccc(O)cc1O	-4	-1	26	4	25*	78*	12
Nc1c(C(=O)N/N=C/c2ccc(Cl)cc2)cnn1-c1ccccc1	-2	-5	0	1	2	-2	.
CCn1c(=O)c([N+](=O)[O-])c(Cl)c2ccccc21	4	1	1	.	3	4	.
